pIC50: −log10 of the molar value. Calls of active or inactive are those of the source. The calls are words filed in the database; no cut-off is given here.
How the values were obtained:
[1] = Cytotoxicity against HLF assessed as cell viability after 24 hrs by MTT assay; design: species or system Homo sapiens; details: human, hlf
Procedure, shortened: (§1)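 MTT viability assay. Cells were seeded at 1 × 10^4 cells/well in complete medium and grown 24 h. Medium was replaced with fresh medium containing peptide over a concentration series and incubated 24 h. MTT (5 mg/mL) was added for 4 h, formazan was dissolved in DMSO, and A490 was read. IC50 was derived from mean ± SD of three independent experiments.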

A549 = test: Cytotoxicity against human A549 cells assessed as cell viability after 24 hrs by MTT assay; assay type: functional, cell-based; procedure, shortened: as §1
[2] = Cytotoxicity against human 293T cells assessed as cell viability after 24 hrs by MTT assay; assay type: cell-based, HEK-293T; details: human, hek-293t; procedure, shortened: as §1
[3] = Hemolytic activity in mouse RBC at 0.39 to 50 uM after 1 hr; assay type: ADME, cell-based; details: erythrocyte
Procedure, shortened: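 Heparinized fresh mouse blood: RBCs were washed three times in 0.9% saline and diluted to 4.0 × 10^8 cells/mL. Peptides at various concentrations were incubated with the RBCs 1 h at 37 °C. After centrifugation at 1000 rpm for 10 min, supernatant absorbance was read at 540 nm, with 1% Triton X-100 set as 100% hemolysis.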

MCF7 = test: Cytotoxicity against human MCF7 cells assessed as cell viability after 24 hrs by MTT assay; assay type: functional, cell-based; procedure, shortened: as §1
HeLa [4] = test: Cytotoxicity against human HeLa cells assessed as cell viability after 24 hrs by MTT assay; assay type: functional, cell-based; procedure, shortened: as §1
HUVEC = test: Cytotoxicity against HUVEC assessed as cell viability after 24 hrs by MTT assay; assay type: cell-based, Homo sapiens; details: human, huvec; procedure, shortened: as §1
HeLa [5] = test: Drug uptake in human HeLa cells at 5 uM after 15 mins using iridium dye labeled compound by confocal microscopic method; assay type: ADME, cell-based; details: 0.25 h
Procedure, shortened: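 Peptides were labelled at the N-terminal His with [Ir(ppy)2(H2O)2]OTf: 200 μM each, mixed 1:1 in PBS, 2 h at 37 °C in the dark. HeLa cells (1 × 10^5 per dish, grown 24 h) were exposed to 5 μM labelled peptide. Live-cell confocal images were taken at 0, 5 and 15 min (excitation 403 nm, emission 500–560 nm).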

Row | Drug uptake (HeLa [5]) | Compound | Activity [1] | Activity (A549) | Activity [2] | Activity [3] | Activity (MCF7) | pIC50 (HeLa [4]) | Activity (HUVEC)
1 | – | H-HGGKLLKLLKLKKLLKL-NH2 | Non-toxic | inactive | Non-toxic | Non-toxic | inactive | 4.46 | Non-toxic
2 | – | H-HGGKLLKLLKKLLKLLK-NH2 | Toxic | Active | Toxic | Toxic | Active | 5.48 | Toxic
3 | Active | CC(C)C[C@@H](NC(=O)[C@@H](CCCNC(=N)N)NC(=O)[C@@H](CC(C)C)NC(=O)[C@@H](CC(C)C)NC(=O)[C@@H](CCCNC(=N)N)NC(=O)[C@@H](CCCNC(=N)N)NC(=O)[C@@H](CC(C)C)NC(=O)[C@@H](CCCNC(=N)N)NC(=O)[C@@H](CC(C)C)NC(=O)[C@@H](CC(C)C)NC(=O)[C@@H](CCCNC(=N)N)NC(=O)[C@@H](CC(C)C)NC(=O)[C@@H](CC(C)C)NC(=O)[C@@H](CCCNC(=N)N)NC(=O)CNC(=O)CNC(=O)[C@H](N)Cc1cnc[nH]1)C(N)=O | – | – | – | – | – | 5.39 | –

From ChEMBL document CHEMBL3826940, “Amphipathicity Determines Different Cytotoxic Mechanisms of Lysine- or Arginine-Rich Cationic Hydrophobic Peptides in Cancer Cells” (J Med Chem, 2016)
